Screening data from PubChem BioAssay.
This is a sample that favours compounds with a hit; in the whole collection about 0.59% have one here.
TRPML3 agonist = activates the human TRPML3 channel; HEK293 TRPML3-YFP, Fluo-8 calcium fluorescence; 100% = the carbachol control signal; activation, % at 3 µM; hit rate 0.29% among 220,000; AID 1448;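 active means activation above its plate's cutoff, the mean activation of the plate's test wells plus 3 SD, cut at about 12% in these data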;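 further: 0% = DMSO only wells and 100% = carbachol wells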
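Test system: TRPML3-YFP stable HEK293 cells. Doses: single point at 3 µM. Incubation: dye loading 1 h 37 °C then 30 min ambient, 125 s read. Signal: Fluo-8 calcium dye fluorescence, ex 470-495, em 515-575 nm. Measure: percent activation from peak-to-basal fluorescence ratio, scaled between DMSO and carbachol.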
V1aR counter = counter-screen for oxytocin receptor agonists: human V1a receptor agonists; activation, % at 3 µM; P37288; AID 2797; hit rate 0.25% among 320,000; CHO-V1R cells, Fluo-8 calcium fluorescence, agonist mode; 0% DMSO, 100% 3 nM vasopressin;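 active means activation above the mean activation of all tested compounds plus 3 SD, per screening run, cut at about 20% in these data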;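 further: signal is peak over basal fluorescence ratio across a 100 second FLIPR read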
Target sequence (P37288 whole entry, looked up): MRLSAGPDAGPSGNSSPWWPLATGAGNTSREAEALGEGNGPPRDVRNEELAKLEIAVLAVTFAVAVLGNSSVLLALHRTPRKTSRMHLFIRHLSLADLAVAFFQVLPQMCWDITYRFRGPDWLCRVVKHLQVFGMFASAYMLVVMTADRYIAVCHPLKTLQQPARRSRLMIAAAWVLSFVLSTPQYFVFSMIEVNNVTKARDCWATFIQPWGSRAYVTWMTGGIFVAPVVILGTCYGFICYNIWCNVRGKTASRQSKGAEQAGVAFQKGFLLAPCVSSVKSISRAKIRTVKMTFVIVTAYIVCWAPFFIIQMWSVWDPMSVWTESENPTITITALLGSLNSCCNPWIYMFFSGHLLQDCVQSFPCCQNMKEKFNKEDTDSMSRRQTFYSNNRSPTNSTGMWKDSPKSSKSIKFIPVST
OXTR agonist = activates the human oxytocin receptor; P30559; CHO-OTR cells, Fluo-8 calcium fluorescence; normalized: DMSO 0%, oxytocin 100%; activation, % at 3 µM; hit rate 0.32% among 320,000; AID 2435;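 active means activation above the mean of all tested compounds plus 3 SD, cutoff set per screening run, cut at about 20% in these data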;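 further: peak over basal fluorescence ratio from a 100 s FLIPR kinetic read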
OXTR potentiator = potentiators of human oxytocin receptor; CHO-OTR cells, Fluo-8 calcium fluorescence, potentiator mode; 0% = oxytocin EC15, 100% = EC100; activation, % at 3 µM; hit rate 0.061% among 320,000; AID 2445;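 active means activation above that plate's cutoff, the mean activation of tested compounds plus 3 SD, cut at about 6.6% in these data, passing the limit was not always enough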;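 further: 100% uses oxytocin at 75 nM as the full agonist control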
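System: human OTR in CHO cells / Also added: sub-maximal oxytocin, roughly EC15 / Control set: EC15 oxytocin low, 75 nM oxytocin high / Schedule: 6 min compound pre-incubation at room temperature, 100 s kinetic read / Compound: single-point 3.0 µM / Replication: singlicate / Technique: Fluo-8 calcium dye fluorescence / Read-out basis: % activation of max/min ratio relative to oxytocin controls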
zfTRPN1 agonist = zebrafish TRPN1 (NompC) channel agonism | HEK293 zebrafish TRPN1-YFP, Fluo-8 calcium fluorescence; 100% = response to 87 µM carbachol | activation, % at 3 µM | hit rate 0.18% among 220,000;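 active means activation above its plate's cutoff, the mean activation of test wells on that plate plus 3 SD, cut at about 19% in these data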;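 further: 0% = DMSO alone and 100% = 87 µM carbachol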
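Material: zebrafish TRPN1-YFP in HEK293 cells; Doses: single test compound dose, 3 µM nominal, 0.3% DMSO; Timing: dye loading 1 h at 37 °C, then 30 min room temperature; Technique: intracellular calcium fluorescence with Fluo-8; Benchmarks: high carbachol 87 µM, low DMSO alone.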
OXTR ag confirm = human OXTR agonism, confirmation; shares compounds with OXTR agonist; CHO-OTR cells, Fluo-8 calcium fluorescence, agonist; hit rate 20% among 390; activation, % at 3 µM;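 active means mean activation above about 20% derived from the earlier single-dose screen, limit read from the data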;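 further: peak over minimum fluorescence ratio per well during a 100 second FLIPR read; 0% = DMSO alone and 100% = oxytocin high control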
V1R ag counter 3x = counter-screen for oxytocin receptor agonists: V1a receptor agonists; shares compounds with OXTR agonist; CHO-V1R cells, Fluo-8 calcium fluorescence, agonist; activation, % at 3 µM; hit rate 10% among 390;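 active means mean activation over triplicate exceeds the hit threshold set in the earlier primary screen, cut at about 20% in these data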;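 further: peak over basal fluorescence ratio within a 100 second read; 0% = DMSO alone and 100% = 3 nM vasopressin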
* marks the source's active call; other numbers are inactive results.

Results for O=C(NCCCl)c1ccc(OCc2ccccc2)cc1Cl ?
TRPML3 agonist: 1; V1aR counter: 10; OXTR agonist: 22*; OXTR potentiator: -10; zfTRPN1 agonist: -2; OXTR ag confirm: 0; V1R ag counter 3x: 0

How did O=C(COC(=O)[C@H](Cc1ccccc1)NC(=O)c1ccco1)Nc1ccccc1 do in these assays?
V1aR counter: 1; OXTR agonist: 0; OXTR potentiator: -4

What do the screens show for `COC(=O)C1=C(C)N(Cc2ccccc2)C(=NCCc2c[nH]c3ccccc23)N[C@H]1c1cccc(F)c1`?
V1aR counter: 11; OXTR agonist: 22*; OXTR potentiator: -9; OXTR ag confirm: 7; V1R ag counter 3x: 4

Results for Oc1ccccc1CNc1cnc2ccccc2c1 ?
TRPML3 agonist: 1; V1aR counter: 13; OXTR agonist: 22*; OXTR potentiator: -14; zfTRPN1 agonist: 3; OXTR ag confirm: 13; V1R ag counter 3x: 13

Results for Cc1ccc(/C=C2\SC(=S)N(/N=C/c3cc([N+](=O)[O-])ccc3O)C2=O)o1 ?
TRPML3 agonist: 1; V1aR counter: 1; OXTR agonist: 2; OXTR potentiator: -9; zfTRPN1 agonist: 2

Results for COc1ccc(Nc2nc(-c3ccccc3)nc3ccccc23)c(OC)c1 ?
TRPML3 agonist: 0; V1aR counter: 6; OXTR agonist: 30*; OXTR potentiator: -27; zfTRPN1 agonist: 1; OXTR ag confirm: 0; V1R ag counter 3x: 0

What do the screens show for `O=C(N/N=C\c1cn(-c2ccccc2)nc1-c1ccccc1)c1ccc(Br)o1`?
TRPML3 agonist: 0; V1aR counter: 1; OXTR agonist: -1; OXTR potentiator: -16; zfTRPN1 agonist: -1

Results for CCOC(=O)c1c(C)nc(C)c(C(=O)OCC)c1-c1ccccc1 ?
TRPML3 agonist: -1; V1aR counter: -2; OXTR agonist: -1; OXTR potentiator: -2; zfTRPN1 agonist: -1

What do the screens show for `CCN(CC(=O)Nc1c(F)cccc1F)C(=O)c1ccc2ccccc2n1`?
V1aR counter: 0; OXTR agonist: 0; OXTR potentiator: 4

Results for CN(c1ccccc1)S(=O)(=O)c1ccc(C(=O)N2CCCC2)cc1 ?
V1aR counter: 0; OXTR agonist: 0; OXTR potentiator: -8

What do the screens show for `CC(C(=O)Nc1ccc2c(c1)OCO2)c1ccc([N+](=O)[O-])cc1` (stereo not drawn)?
TRPML3 agonist: 5; V1aR counter: 19; OXTR agonist: 20*; OXTR potentiator: -17; zfTRPN1 agonist: 9; OXTR ag confirm: 22*; V1R ag counter 3x: 18

Results for COc1ccc(NS(=O)(=O)c2ccc(N3CCOCC3)c(N)c2)cc1 ?
V1aR counter: 12; OXTR agonist: 20*; OXTR potentiator: -9; OXTR ag confirm: 11; V1R ag counter 3x: 11

How did CN(CC(=O)Nc1cccc(F)c1)C(=O)c1cc(S(=O)(=O)N(C)C)ccc1N1CCCC1 do in these assays?
V1aR counter: 1; OXTR agonist: 2; OXTR potentiator: -6

What do the screens show for `CCOc1ccc(/C=C2/SC(=S)N(C(C(=O)O)c3ccccc3)C2=O)cc1OCC` (stereo not drawn)?
TRPML3 agonist: 1; zfTRPN1 agonist: 1

How did O=C(N/N=C/c1sc2ccccc2c1O)c1ccccc1 do in these assays?
TRPML3 agonist: 6; V1aR counter: 11; OXTR agonist: 21*; OXTR potentiator: -15; zfTRPN1 agonist: 6; OXTR ag confirm: 30*; V1R ag counter 3x: 48*

How did Cc1cc(-c2nnc(SCC(=O)Nc3ccccc3C(F)(F)F)o2)c(C)n1-c1ccccc1 do in these assays?
TRPML3 agonist: 3; V1aR counter: 16; OXTR agonist: 21*; OXTR potentiator: -24; zfTRPN1 agonist: 5; OXTR ag confirm: 24*; V1R ag counter 3x: 11

What do the screens show for `CCCCC1(c2ccc(F)cc2)NC(=O)N(CC(=O)Nc2ccc(N3CCOCC3)cc2)C1=O` (stereo not drawn)?
V1aR counter: 12; OXTR agonist: 21*; OXTR potentiator: -11; OXTR ag confirm: 10; V1R ag counter 3x: 9

How did CC(=O)c1ccc(NC(=O)CN2CCCCCC2)cc1 do in these assays?
V1aR counter: 1; OXTR agonist: 21*; OXTR potentiator: -7; OXTR ag confirm: 1; V1R ag counter 3x: 0

What do the screens show for `Cc1ccc(Cl)cc1N1CCN(CC(=O)Nc2ccc(CN3CCCCC3)cc2)CC1`?
TRPML3 agonist: 9; V1aR counter: 12; OXTR agonist: 28*; OXTR potentiator: -14; zfTRPN1 agonist: 14; OXTR ag confirm: 19; V1R ag counter 3x: 13

What do the screens show for `Cc1ccc(C(=O)Nc2ccccc2Sc2ccccc2)cc1`?
TRPML3 agonist: 0; V1aR counter: 0; OXTR agonist: -2; OXTR potentiator: -7; zfTRPN1 agonist: -2

Results for CCOC(=O)c1csc(NC(=O)CSc2nnnn2-c2ccc3c(c2)OCCO3)n1 ?
TRPML3 agonist: 3; V1aR counter: 16; OXTR agonist: 23*; OXTR potentiator: -9; zfTRPN1 agonist: 6; OXTR ag confirm: 8; V1R ag counter 3x: 7

Results for C/C(=N/O)c1cc(C(C)(C)C)c(O)c(C(C)(C)C)c1 ?
TRPML3 agonist: 0; V1aR counter: 9; OXTR agonist: 21*; OXTR potentiator: -12; zfTRPN1 agonist: -1; OXTR ag confirm: -1; V1R ag counter 3x: 3

What do the screens show for `S=C(NCc1ccc(Cl)cc1)Nc1ccccc1`?
TRPML3 agonist: 0; V1aR counter: 7; OXTR agonist: 2; OXTR potentiator: -14; zfTRPN1 agonist: 0

What do the screens show for `N#C/C(=C\c1ccc(O)cc1)C(=O)NCc1cccc(Cl)c1`?
V1aR counter: 18; OXTR agonist: 20*; OXTR potentiator: -9; OXTR ag confirm: 14; V1R ag counter 3x: 10

What do the screens show for `CC(=O)Nc1cc2c3c(c1)CC(=O)N3CCC2`?
V1aR counter: 1; OXTR agonist: 1; OXTR potentiator: 0

Results for CC(=O)NC(CC(C)C)C(=O)NC(CO)C(=O)NC(CCC(=O)O)C(=O)NC(C)C(=O)NC(CC(C)C)C(N)=O (stereo not drawn) ?
V1aR counter: 0; OXTR agonist: 1; OXTR potentiator: -5

Results for Cc1ccc(NS(=O)(=O)c2ccc(C(=O)NCC(c3ccco3)N3CCCCC3)cc2)cc1 (stereo not drawn) ?
V1aR counter: 16; OXTR agonist: 24*; OXTR potentiator: -17; OXTR ag confirm: 24*; V1R ag counter 3x: 12
